Assay outcomes as filed in PubChem.
In the library only some 4.5% were active in any assay of this set; here they are far more common.
AHR act: AHR activators, primary screen, cell-based, luminescence, luciferase reporter, human; Aryl hydrocarbon receptor (Homo sapiens), P35869; AHR-responsive luciferase reporter cells; activation, % at 5 µM; actives 2.5% (n = 320,000); in the data active means activation above about 47%;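 further: 0% = vehicle wells and 100% = reference agonist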
Target sequence (P35869 whole entry, looked up): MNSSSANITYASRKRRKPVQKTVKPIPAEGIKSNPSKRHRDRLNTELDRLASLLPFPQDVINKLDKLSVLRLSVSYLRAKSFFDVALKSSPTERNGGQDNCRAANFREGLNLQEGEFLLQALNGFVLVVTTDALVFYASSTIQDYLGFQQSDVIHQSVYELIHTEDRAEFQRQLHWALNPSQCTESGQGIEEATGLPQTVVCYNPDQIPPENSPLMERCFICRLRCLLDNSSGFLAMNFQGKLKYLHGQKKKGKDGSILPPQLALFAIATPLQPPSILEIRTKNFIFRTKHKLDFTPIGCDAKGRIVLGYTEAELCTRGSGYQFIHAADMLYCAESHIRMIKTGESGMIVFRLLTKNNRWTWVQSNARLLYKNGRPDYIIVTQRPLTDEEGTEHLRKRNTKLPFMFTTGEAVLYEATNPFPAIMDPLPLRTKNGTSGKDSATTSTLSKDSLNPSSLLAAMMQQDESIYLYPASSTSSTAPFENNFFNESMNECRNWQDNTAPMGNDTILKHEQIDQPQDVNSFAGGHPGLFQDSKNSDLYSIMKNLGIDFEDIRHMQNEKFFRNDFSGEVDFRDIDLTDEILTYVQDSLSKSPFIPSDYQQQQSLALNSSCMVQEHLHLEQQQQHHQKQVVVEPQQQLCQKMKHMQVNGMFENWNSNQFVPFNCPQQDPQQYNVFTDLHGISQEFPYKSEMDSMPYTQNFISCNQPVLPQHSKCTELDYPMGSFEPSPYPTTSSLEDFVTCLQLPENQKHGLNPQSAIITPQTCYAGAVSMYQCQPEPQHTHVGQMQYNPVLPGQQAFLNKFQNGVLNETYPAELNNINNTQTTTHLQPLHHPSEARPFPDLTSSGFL
APP 5'UTR act: activators of APP 5'UTR luciferase reporter, primary screen, SH-SY5Y cells. activation, % at 2 µM. SH-SY5Y APP 5'UTR luciferase reporter, luminescence; zero percent = DMSO vehicle wells. actives 1% (n = 190,000). AID 1276, 2008;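 active means activation above a set limit, based on mean plus 3 SD of controls, cut at about 140% in these data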
PERK inhibitor: block of dimerizer-induced PERK translation repression, primary screen, PERK inhibitor project, CHO PERK-DD cells, SEAP luminescence, HTS | Eukaryotic translation initiation factor 2-alpha kinase 3 (Homo sapiens), Q9NZJ5 | CHO PERK-DD fusion, SEAP luminescence translation reporter | inhibition, % at 5.6 µM | actives 0.17% (n = 220,000);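 active means inhibition above the mean inhibition of all tested compounds plus 3 SD, set separately per screening campaign, cut at about 2.9% in these data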;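 further: PERK kinase domain activated by AP20187 dimerizer at 100 nM; 0% = DMSO with dimerizer and 100% = rapamycin at 8.4 µM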
NF-kB neuron act: activators of NF-kB expression in neurons, primary screen, cell-based, HTS. human neuronal cells, NF-kB reporter expression; active compounds read high. fold change at 12.5 µM. actives 1.6% (n = 190,000); in the data active means fold change above about 3.3
MDM2 E3 inh: MDM2-luciferase reporter signal enhancers, primary screen, MDM2 E3 ligase inhibitor project, cell-based, luminescence, 1536-well | E3 ubiquitin-protein ligase Mdm2 (Homo sapiens), Q00987 | actives 0.11% (n = 210,000) | cell-based MDM2 ubiquitination luciferase reporter, 2 h; 0 = plate control, 100 = twice control, blank-subtracted | signal enhancement, % at 5 µM;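 active means signal enhancement of 30% or more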;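 further: luminescence tracks abundance of the self-degrading MDM2-luciferase fusion protein; higher signal means inhibition of MDM2 E3 ligase activity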
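Material: stable MDM2–luciferase fusion reporter cells / Quantity: 2000 cells/well / Dosing: single 5 µM compound dose, 0.2% final DMSO / Buffer or medium: DMEM / Schedule: 4 h cell settling then 2 h compound exposure, 37 °C / Detection: luminescence with SteadyLite reagent, 15 min at room temperature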
STAT1 activator: STAT1 signaling activators, primary screen, cell-based, HTS, luciferase reporter. NIH 3T3 STAT1-luciferase reporter, IFN-gamma, luminescence; 100% = IFN-gamma alone, no compound. activation (% of control), % at 5.5 µM. actives 2.6% (n = 200,000);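 active means activation above the screen-wide mean activation plus 3 SD, cut at about 130% in these data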;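 further: raw ratio to IFN-gamma control signal so 100% means no change and 0% no light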
STAT1 activ conf: STAT1 signaling activators, confirmation, cell-based, HTS, luciferase reporter | NIH 3T3 STAT1-luciferase reporter, IFN-gamma potentiation, luminescence; 100% = IFN-gamma EC80 alone, no compound | actives 97% (n = 1,200) | activation (% of control), % at 5.7 µM | shares compounds with STAT1 activator;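 active means activation above a set limit carried over from the earlier primary STAT1 screen, cut at about 140% in these data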;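 further: simple ratio to median IFN-gamma plus DMSO wells so 0% means no light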
NFkB act: NF-kB reporter activators, TNF-alpha stimulated, counter-screen for STAT1 activator project, cell-based, HEK293T, luciferase luminescence; shares compounds with STAT1 activator; 100% = TNF-alpha with vehicle only; activation (% of control), % at 5.7 µM; actives 43% (n = 1,200); AID 1306, 2008;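 active means activation above the mean of solvent-only control wells plus 3 SD, set per campaign, cut at about 130% in these data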;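 further: TNF-alpha given at a submaximal dose yielding about 80% of full reporter signal; values are well signal over median control so 100% means no change and 0% no light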
STAT3 act STAT1c: STAT3 reporter activation by STAT1 hits, confirmation, counter-screen for STAT1 activator project, U3A cells, luciferase, luminescence | activation (% of control), % at 5.7 µM | IL-6; cells lack STAT1; 100 = IL-6 alone, no compound effect | actives 46% (n = 1,200) | shares compounds with STAT1 activator;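 active means activation above the solvent-only control well mean plus 3 SD, set per plate batch, cut at about 110% in these data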;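 further: 0% = no luminescence and 100% = median IL-6 plus DMSO wells; higher means more STAT3 reporter activation so hits are non-selective activators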
Starred values were filed as active, the others as inactive; · = not tested or not shown.

SMILES | AHR act | APP 5'UTR act | PERK inhibitor | NF-kB neuron act | MDM2 E3 inh | STAT1 activator | STAT1 activ conf | NFkB act | STAT3 act STAT1c
CCCN(CCC)c1ncnc2c1cnn2-c1ccc(OC)cc1 | -3.8 | 136.8* | -0.9 | 2.08 | -37.5 | 161.7* | 249.4* | 145.1* | 105.1
CC(=O)Nc1ccc(NC(=O)Cn2cnc3c(cnn3C(C)(C)C)c2=O)cc1 | 0.1 | 12.1 | 1.2 | 1.49 | -7.7 | 102.9 | · | · | ·
O=C(/C=C/c1cccc(F)c1)c1ccc(N2CCOCC2)cc1 | 0.1 | · | 0.0 | · | -8.3 | · | · | · | ·
COc1cc(NC(=O)c2ccccc2Cl)ccc1NC(=O)c1cccs1 | 0.0 | 84.7 | -0.2 | 1.31 | -6.3 | 152.6* | 181.3* | 134.4* | 98.5
Cc1ccnc(NC(=O)Nc2ccc(F)cc2)c1 | 11.5 | 84.0 | -0.4 | 4.81* | -41.6 | 157.8* | 224.4* | 131.4 | 107.5
Cc1[nH]n(C(N)=S)c(=O)c1N=Nc1ccc2ccccc2c1 | · | 134.0 | 0.3 | 5.86* | -2.6 | 172.3* | 208.3* | 123.1 | 146.3*
O=C(CNC1CCCCCC1)Nc1ccccc1N1CCOCC1 | -0.3 | -19.5 | -0.8 | 0.99 | -14.3 | 101.5 | · | · | ·
CCOC(=O)Nc1nc(C)c(C(=O)c2ccc(Cl)cc2)s1 | 3.7 | -3.1 | -0.3 | 0.91 | 0.9 | 97.0 | · | · | ·
Cc1ccc(NC(=O)Nc2ccc3c(c2)nc(C)n3C)cc1C | -7.0 | 120.7 | 1.3 | 4.8* | -14.5 | 171.3* | 194.4* | 137.4* | 103.1
CCCCN(C(=O)c1ccc(Br)o1)C1CCS(=O)(=O)C1 (stereo unspecified) | 0.3 | · | · | · | · | · | · | · | ·
CNc1nc(N2CCc3ccccc32)ncc1F | -1.1 | 120.5 | 0.9 | 5.08* | -12.1 | 167.2* | 194.3* | 138.6* | 114.4*
COc1ccc(-c2cc(C)nc3c(-c4ccccc4)cnn23)cc1 | · | 168.5* | 0.1 | · | · | 166.7* | 265.9* | 125.0 | 110.4
Cc1cs/c(=N/C(=S)Nc2ccccc2)n1C | 20.5 | 132.9 | -0.1 | 4.01* | · | 178.2* | 204.2* | 132.6 | 106.9
COc1ccccc1C(=O)Nc1ccc(S(=O)(=O)Nc2cnc3ccccc3n2)cc1 | 0.5 | · | · | · | · | · | · | · | ·
Nc1cccn2c(-c3ccc(Cl)c(Cl)c3)cnc12 | 22.4 | 210.8* | 0.5 | 11.9* | -5.7 | 150.9* | 101.5 | 130.7 | 158.8*
NNc1nc2sc3c(c2c(=O)n1Cc1ccccc1)CCC3 | 4.8 | · | -1.7 | · | -8.0 | · | · | · | ·
O=C(O)c1ccc(-c2nc(-c3ccccc3)cs2)cc1 | 11.2 | 89.1 | 0.1 | 2.32 | -12.0 | 156.9* | 178.6* | 125.8 | 128.5*
CNC(=O)c1ccc(-c2nc(-c3ccccc3)cs2)cc1 | -1.1 | 71.0 | 0.0 | 2.41 | -0.9 | 168.9* | 174.3* | 132.0 | 92.4
Cc1ccccc1-c1nc(C#N)c(N2CCC(C)CC2)o1 | 8.9 | · | · | · | · | · | · | · | ·
Cc1c(-c2nc(N)nc(Nc3ccc(F)cc3)n2)oc2ccccc12 | -12.0 | 151.7* | -0.8 | 3.33* | -6.1 | 155.9* | 183.0* | 142.2* | 106.2
O=C(N/N=C(\c1ccccc1)c1cccnc1)c1cccc(F)c1 | 5.5 | · | · | · | · | · | · | · | ·
O=C(CCn1c(=O)sc2ccccc21)NCc1ccccc1 | 6.5 | 0.3 | 1.2 | 1.05 | -17.9 | 104.2 | · | · | ·
O=[N+]([O-])c1cccc(-c2ccc(/C=N/n3c(-c4ccccc4)n[nH]c3=S)o2)c1 | 9.9 | 1.6 | 1.1 | 0.99 | -3.0 | 92.5 | · | · | ·
CN(C)c1ccc(C(=O)OCC(=O)c2ccc[nH]2)cc1 | -0.5 | · | · | · | · | · | · | · | ·
Cc1ccc2nc(SCn3nnc4ccccc4c3=O)[nH]c2c1 | 74.8* | 175.0* | -0.4 | 3.77* | -21.4 | 163.2* | 180.0* | 119.5 | 129.2*
SMILES | AHR act | APP 5'UTR act | PERK inhibitor | NF-kB neuron act | MDM2 E3 inh | STAT1 activator | STAT1 activ conf | NFkB act | STAT3 act STAT1c
COc1ccc(-c2nc(-c3ccc(Br)cc3)no2)c(OC)c1 | 95.2* | 94.1 | 0.4 | 6.05* | -44.9 | 154.7* | 233.3* | 131.9 | 112.1*
Cc1ccc(/C=N/NC(=O)c2ccc(Br)o2)s1 | 24.2 | 41.8 | -0.2 | 2.05 | -7.3 | 107.7 | · | · | ·
CC(C)CCNC(=O)C(c1cccnc1)N(CCc1ccccc1)C(=O)Cn1nnc2ccccc21 (stereo unspecified) | 4.2 | 4.1 | 0.9 | 1.36 | -9.4 | 101.0 | · | · | ·
Oc1ccc(/C=N/Nc2nc(-c3cccnc3)nc3ccccc23)c(O)c1 | 7.3 | · | -0.1 | · | -78.2 | · | · | · | ·
COC(=O)c1cnn2c(C(F)(F)F)cc(-c3ccccc3)nc12 | 1.6 | -0.3 | 0.4 | 1.32 | 1.5 | 106.3 | · | · | ·
CCOc1cccc2cc(C(C)=O)oc12 | 3.8 | 18.5 | 0.4 | 1.04 | -2.2 | 95.8 | · | · | ·
COc1ccc(-c2noc(-c3ccco3)n2)cc1OC | 2.8 | 123.6 | 0.9 | 5.74* | 10.3 | 152.1* | 201.7* | 137.4* | 119.2*
COc1ncccc1-c1nnn(-c2ccc(F)cc2)n1 | -0.2 | 105.8 | 1.4 | 3.76* | · | 155.3* | 193.8* | 131.9 | 112.5*
Clc1ccc(OCc2nc(-c3ccncc3)no2)c(Cl)c1 | 0.5 | 143.8* | -0.2 | 5.81* | -6.8 | 174.2* | 229.8* | 141.6* | 115.6*
COc1ccc(-c2noc(Cc3cccs3)n2)cc1 | -1.9 | 96.4 | 0.7 | 3.94* | -17.7 | 161.9* | 181.1* | 138.4* | 104.2
NC(=O)COc1ccc(NC(=O)CC23CC4CC(CC(C4)C2)C3)cc1 | -0.3 | · | · | · | · | · | · | · | ·
CC(=Nc1ccccc1O)c1sc2ccccc2c1O | 13.1 | · | 0.3 | · | -9.7 | · | · | · | ·
COc1ccc(-c2nn(-c3ccccc3)cc2N)cc1 | 0.8 | 79.4 | 1.8 | 3.99* | -6.1 | 164.8* | 159.4* | 120.1 | 164.1*
